Screening data from PubChem.
Shown is part of a subset that was picked to be rich in hits.
Fibroblast inh – blocks proliferation of human lung fibroblasts | LL 47 human lung fibroblast viability, ATP luminescence; active compounds read low | viability, % at 10 µM | 1.1% of 85,000 active;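 active = viability at or below 50% in the single dose screen; inactive = viability above 50%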;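 note: compound exposure lasted 72 h before the ATP readout; 100% = median luminescence of untreated cell-only wells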
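Material: Human LL 47 lung fibroblast cells | Input: 1,150 cells/well | Buffer or medium: IMEM plus 15% FBS | Compound dosing: 0.1% DMSO in all compound wells | Times: Overnight cell rest, 72 h compound treatment at 37 °C | Signal: CellTiter-Glo luminescence measuring cellular ATP | Measure: % viability versus median cells-only luminescence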
HUVEC inhibit – inhibitors of human endothelial cell proliferation. HUVEC proliferation, CellTiter-Glo luminescence, 72 h; active compounds read low. viability, % at 10 µM (by protocol). 1.1% of 86,000 active. AID 648;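 active = viability at or below 30%; inactive = viability above 30%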;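 note: 100% = median luminescence of DMSO-only cell control wells on each plate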
HCT116 bCat-KO – beta-catenin-lacking colon tumor cell growth suppression | viability, % at 10 µM | HCT116 beta-catenin knockout viability, CellTiter-Glo, 60 h; active compounds read low | 1.5% of 140,000 active;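 active = viability at or under a set limit, the compound median less 4 SD, cut at about 6% in these data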;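 note: 0% = Hyamine 1622 control at 20 µM and 100% = untreated cell control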
H69AR inhibit – growth inhibitors of human H69AR lung tumor cells. H69AR lung tumor viability, ATP luminescence, 72 h; active compounds read low. viability, % at 10 µM. 6% of 85,000 active;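 active = viability at or below 40%; inactive = viability above 40%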;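 note: multidrug resistant small cell line overexpressing MRP-1 efflux transporter; 100% = mean luminescence of untreated control wells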
HCT116 PTEN-null – growth suppressors of cells with PTEN tumor suppressor deletion; viability, % at 10 µM; 1.2% of 140,000 active; HCT116 PTEN-null viability, CellTiter-Glo, 60 h; active compounds read low; AID 827;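 active = viability at or below a set limit, 4 SD under the median of all tested compounds, cut at about 3.7% in these data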;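 note: PTEN knockout HCT116 line with beta catenin targeted HCT116 as companion control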
* hit, by the source's call; . = not tested or not shown.

SMILES	Fibroblast inh	HUVEC inhibit	HCT116 bCat-KO	H69AR inhibit	HCT116 PTEN-null
COc1ccc(/C=N/Nc2ncnc(Cl)c2N)cc1OC	.	.	94.5	.	98.7
Cc1ccc2nc(SC(C)C(=O)NCc3ccc4c(c3)OCO4)[nH]c2c1 (stereo not drawn)	.	.	94.8	.	90.2
COc1ccc(OC)c(NS(=O)(=O)c2ccc(NC(C)=O)cc2)c1	92.8	90.9	76.4	34.0*	66.8
Cc1cc(C)cc(NC(N)=S)c1	.	.	81.2	.	90.8
Cn1c(=O)[nH]c(=O)c2c1nc(CN1CCN(c3cccc(Cl)c3)CC1)n2CCCc1ccccc1	95.2	82.4	67.3	57.1	74.5
CC(=O)c1ccc(S(=O)(=O)N(Cc2cc3cc4c(cc3[nH]c2=O)OCCO4)CC2CCCO2)cc1 (stereo not drawn)	95.1	94.4	108.1	75.5	97.8
CCOc1ccccc1/C=C(/NC(=O)c1ccccc1)C(=O)N(CC)CC	.	.	89.0	.	81.0
c1ccc(-n2ncc3c(NCC4CCCO4)ncnc32)cc1 (stereo not drawn)	96.1	84.2	63.5	41.3	81.8
O=C(COc1ccc(-c2ccccc2)cc1)N1CCN(S(=O)(=O)Cc2ccccc2)CC1	52.3	48.8	25.6	26.3*	30.4
COC(=O)C(NC(C)=O)(Nc1nc(C)cs1)C(F)(F)F (stereo not drawn)	95.0	90.3	118.1	95.8	111.9
COc1cc2c(cc1NC(=O)c1ccncc1)oc1ccccc12	70.9	75.2	82.2	48.3	89.2
O=C(Nc1cccc(Oc2ccc3c(c2)C(=O)NC3=O)c1)c1cccs1	.	.	91.5	.	93.7
Clc1ccccc1CN(Cc1ccccc1)c1ncnc2nc[nH]c12	91.2	87.3	94.7	35.6*	100.5
Nc1[nH]nc2c1NN(c1ccc(Cl)cc1Cl)N2	.	.	26.7	.	19.4
COc1ccc(Nc2nc(Nc3ccc(OC)cc3)nc(SC3=NCCS3)n2)cc1	97.6	72.8	24.3	94.9	9.3
O=C(NCC1CCCC(CNC(=O)N2CCc3ccccc32)C1)N1CCc2ccccc21 (stereo not drawn)	.	.	35.5	.	26.6
CCCCCOc1ccc(C(=O)C(c2ccccc2)N2CCOCC2)cc1 (stereo not drawn)	95.4	115.7	78.5	66.6	75.6
CC(C)COc1ccc(C(=O)Nc2ccc(NC(=O)c3ccco3)c(Cl)c2)cc1	86.7	36.6	39.3	6.7*	41.2
COc1ccc(Nc2oc(-c3ccc(Cl)cc3)nc2C#N)cc1	39.4*	43.0	9.9	24.6*	16.5
c1ccc(-c2ccc3c(c2)c2c4n3CCN=C4CCC2)cc1	74.7	27.9*	19.8	23.9*	25.2
CC(C)Cn1cnc2c(c(-c3ccccc3)c(-c3ccccc3)n2Cc2ccco2)c1=N	3.1*	2.5*	2.8*	1.1*	3.0*
O=C1CCCc2c1[nH]c1ccc(Cl)cc21	97.0	19.2*	87.1	106.9	93.7
Cc1ccccc1Nc1nnc(SCC(=O)NC(=O)NCc2ccco2)s1	93.2	84.9	64.5	31.7*	74.4
C#CCOC(=O)CCCNc1ccc([N+](=O)[O-])cc1[N+](=O)[O-]	.	.	87.0	.	94.5
CC(C)(C)n1nnnc1C(c1cccnc1)N(Cc1ccccc1)Cc1cccs1 (stereo not drawn)	86.8	78.1	55.4	6.6*	49.6
SMILES	Fibroblast inh	HUVEC inhibit	HCT116 bCat-KO	H69AR inhibit	HCT116 PTEN-null
Cc1cccc(NC(=S)NNC(=O)CC(C)O)c1C (stereo not drawn)	.	.	100.7	.	98.6
CCOC(=O)c1cnc(SCc2nc(N)nc(Nc3ccc(F)cc3)n2)nc1N	90.7	99.3	51.4	36.5*	45.1
Cc1ccc(N=C2SC(C(=O)Nc3ccc(OC(F)(F)F)cc3)C(N)=C2C(=O)Nc2c(C)cc(C)cc2C)cc1 (stereo not drawn)	.	.	41.7	.	17.3
COc1cc(OC)cc(C(=O)Nc2ccc(-c3nc4ccccc4o3)cc2)c1	108.4	35.2	76.5	29.9*	69.3
CC(NC(=O)N(Cc1ccccc1)Cc1ccc2c(c1)OCO2)(C(F)(F)F)C(F)(F)F	94.9	102.5	95.3	73.6	87.8
COc1ccccc1NC(=O)c1ccc(N)cc1	97.4	84.3	103.8	97.6	105.4
O=C1C(=C2CCCCC2)SC(=S)N1Cc1ccco1	94.0	81.5	64.2	10.8*	61.7
COc1ccc(C)cc1NS(=O)(=O)c1ccc(NS(=O)(=O)c2ccc(NC(C)=O)cc2)cc1	97.8	92.8	98.2	94.2	98.2
Cc1ccc(SCc2cc(=O)[nH]c(Nc3nc(C)c4cccc(C)c4n3)n2)cc1	.	.	62.4	.	77.8
Cc1cccc(NC(=O)c2oc3ccc(S(=O)(=O)N4CCOCC4)cc3c2C)c1C	102.8	71.1	85.7	35.3*	75.3
CCOC(=O)C1=C(Cc2ccc(OC)cc2)C(=O)c2ccccc2C1=O	94.2	69.8	73.8	1.8*	79.8
COc1ccc(C(=O)Cn2c(C(=O)/C=C/c3ccccc3)nc3ccccc32)cc1	.	.	2.4*	.	3.7*
CCCn1c(/C=N/Nc2nc3ccccc3[nH]2)nc2ccccc21	.	.	3.6*	.	3.0*
